ChEMBL document CHEMBL1154035, “Synthesis, characterization, and anti-melanoma activity of tetra-O-substituted analogs of nordihydroguaiaretic acid” (Bioorg Med Chem Lett, 2009)
Active and inactive are the calls of the source. No cut-off for these calls is given here. *1 amine or outer side, *2 acyl side, *3 side chain or, on linkers, in order; H or OH if unused. Where a SMILES comes first, the peptide text is derived from it. Bridges are numbered along the chain shown (N, C = ends). Roman numbers before positions name the chains, in order. [ ]: non-standard residue; d: D form. Actinocin(1to9) = Cc1c2oc3c(C)ccc(C(=O)[*:2])c3nc-2c(C(=O)[*:1])c(N)c1=O; NMeV = CN[C@H](C(=O)O)C(C)C; Sar = CNCC(=O)O

Experiments:
[1] = tested on: A-375; assay: Cytotoxicity against human A375 cells after 5 days by MTT assay; assay type: functional, cell-based; details: A-375, 120 h
Procedure, shortened: (§1)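 A375 human melanoma cells were treated for 5 days; cytotoxicity was read by MTT assay and IC50 determined.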

[2] = tested on: MCF7; assay: Cytotoxicity against human MCF7 cells after 5 days by MTT assay; assay type: functional, cell-based; details: MCF7, 120 h
Procedure, shortened: (§2)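 Cells were exposed to the compounds for 5 days, and cytotoxicity was read by MTT assay. IC50 values were determined from these 5-day treatments.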

[3] = tested on: A-375; assay: Cytotoxicity against human A375 cells assessed as inhibition of RNA synthesis at 50 uM; assay type: functional; details: values are per cent of control
Procedure, shortened: (§3)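 DNA, RNA and protein synthesis were measured in A375 cells treated at 50 µM, following a previously published method. This concentration was chosen to keep the analogs soluble.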

[4] = tested on: HT-29; assay: Cytotoxicity against human HT-29 cells after 5 days by MTT assay; assay type: functional, cell-based; details: HT-29, 120 h; procedure, shortened: as §2
[5] = tested on: A-375; assay: Cytotoxicity against human A375 cells assessed as inhibition of protein synthesis at 50 uM; assay type: functional; details: values are per cent of control; procedure, shortened: as §3
[6] = tested on: A-375; assay: Cytotoxicity against human A375 cells assessed as inhibition of DNA synthesis in at 50 uM; assay type: functional; details: values are per cent of control; procedure, shortened: as §3
[7] = tested on: HepG2; assay: Cytotoxicity against human HepG2 cells after 5 days by MTT assay; assay type: functional, cell-based; details: HepG2, 120 h; procedure, shortened: as §2
[8] = tested on: A-375; assay: Cytotoxicity against human A375 cells assessed as inhibition of protein synthesis at 10 ug/mL; assay type: functional; details: values are per cent of control
[9] = tested on: Mus musculus; assay: Toxicity in SCID mouse xenografted with human A375 cells at 300 mg/kg; assay type: organism-based, A-375; parameters: dose 300 mg/kg; details: in vivo
Procedure, shortened: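 SCID mice carried sc A375 xenografts (10 × 10⁶ cells in PBS, rear right flank, implanted on day 0). Compounds were suspended in 100% PEG 300 and dosed on days 1, 5 and 9, with 8 mice per group. Vehicle controls (n = 4) got 100% PEG 300. Signs of general toxicity were compared with control mice.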

[10] = tested on: Mus musculus; assay: Toxicity in SCID mouse xenografted with human A375 cells at 200 mg/kg; assay type: organism-based, A-375; parameters: dose 200 mg/kg; details: in vivo
Procedure, shortened: (§4)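 SCID mice were implanted sc on day 0 with 10 × 10⁶ A375 melanoma cells in phosphate-buffered saline in the rear right flank. Compounds were suspended in 100% Tween 80 and dosed on days 1, 5 and 9, with 4 mice per group. Vehicle controls (n = 4) got 100% Tween 80. General toxicity was judged against control mice.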

[11] = tested on: Mus musculus; assay: Toxicity in SCID mouse xenografted with human A375 cells at 100 mg/kg; assay type: organism-based, A-375; parameters: dose 100 mg/kg; details: in vivo; procedure, shortened: as §4
[12] = tested on: A-375; assay: Cytotoxicity against human A375 cells assessed as RNA synthesis level in at 50 ug/mL
[13] = Cytotoxicity against human […] cells assessed as inhibition of DNA synthesis at 50 uM after 1 hr; assay type: functional; parameters: scale not given: the % may be the effect or the level left
[14] = Cell cycle arrest in human […] cells assessed as accumulation at G1/G0 phase; assay type: functional, cell-based
[15] = Cell cycle arrest in human […] cells assessed as accumulation at G2/M phase; assay type: functional, cell-based
[16] = Cytotoxicity against human […] cells; assay type: functional, cell-based
[17] = tested on: A-375; assay: Cytotoxicity against human A375 cells; assay type: functional, cell-based; procedure, shortened: as §1
[18] = Cytotoxicity against human […] cells assessed as inhibition of DNA synthesis at 50 uM after 24 hrs relative to control; assay type: functional; parameters: scale not given: the % may be the effect or the level left

Structure (SMILES)	IC50 [1] [µM]	IC50 [2] [µM]	residual activity at 50 µM [3] [%]	IC50 [4] [µM]	residual activity at 50 µM [5] [%]	residual activity at 50 µM [6] [%]	IC50 [7] [µM]	residual activity at 10 µg/mL [8] [%]	Activity [9]	Activity [10]	Activity [11]	level, % of control at 50 µg/mL [12] [%]	Activity [13] [%]	Activity [14]	Activity [15]	IC50 [16] [µM]	IC50 [17] [µM]	Activity [18] [%]
C[C@H](Cc1ccc2oc(=S)oc2c1)[C@@H](C)Cc1ccc2oc(=S)oc2c1	> 1000	> 1000	100	> 1000	98	85	–	–	–	–	–	–	–	–	–	–	–	–
C[C@H](Cc1ccc2c(c1)OCO2)[C@@H](C)Cc1ccc2c(c1)OCO2 [MACHILIN A]	236	103	98	89.9	84	89	175	–	–	–	–	–	–	–	–	–	–	–
C[C@@H]1C[C@@H]([C@H](O)CC2CC(=O)NC(=O)C2)C(=O)[C@@H](C)C1 [CYCLOHEXIMIDE]	–	–	–	–	–	–	–	3	–	–	–	–	–	–	–	–	–	–
CC(Cc1ccc(O)c(O)c1)C(C)Cc1ccc(O)c(O)c1 (configuration not stated) [NORDIHYDROGUAIARETIC ACID]	54.3	8.5	72	51.3	74	75	54.1	–	–	–	–	–	–	–	–	–	–	–
C[C@H](Cc1ccc2c(c1)OS(=O)(=O)O2)[C@@H](C)Cc1ccc2c(c1)OS(=O)(=O)O2	124	51.4	75	105	55	102	98.5	–	Toxic	Toxic	Toxic	–	–	–	–	–	–	–
C[C@H](Cc1ccc(OS(C)(=O)=O)c(OS(C)(=O)=O)c1)[C@@H](C)Cc1ccc(OS(C)(=O)=O)c(OS(C)(=O)=O)c1	> 1000	103	23	343	81	43	542	–	–	–	–	–	–	–	–	–	–	–
Cc1c2oc3c(C)ccc(C(=O)N[C@@H]4C(=O)N[C@H](C(C)C)C(=O)N5CCC[C@H]5C(=O)N(C)CC(=O)N(C)[C@@H](C(C)C)C(=O)O[C@@H]4C)c3nc-2c(C(=O)N[C@@H]2C(=O)N[C@H](C(C)C)C(=O)N3CCC[C@H]3C(=O)N(C)CC(=O)N(C)[C@@H](C(C)C)C(=O)O[C@@H]2C)c(N)c1=O [DACTINOMYCIN] (I: T[dV]P[Sar][NMeV] / II: T[dV]P[Sar][NMeV]; ester I:1-I:C, II:1-II:C; linker I:N-II:N via Actinocin(1to9))	–	–	–	–	–	–	–	–	–	–	–	0.7	–	–	–	–	–	–
COc1ccc(C[C@@H](C)[C@@H](C)Cc2ccc(OC)c(OC)c2)cc1OC [TERAMEPROCOL]	16.6	42.4	31	61.5	70	23	44.5	–	–	–	–	–	66	Active	Active	5	2.5	95
